Assay results of several laboratories.
Protocols differ between the studies behind these lines.
Observed: cell growth or viability

O=C(Nc1ccc(Cl)cc1)Nc1cccc(-c2cn(Cc3cccc(Br)c3)nn2)c1
viability (Huh-7; CCK-8; 50 µM; 72 h): 14.5%

O=C(Nc1ccc(-c2ccccc2)cc1)c1cnn(-c2ccc([N+](=O)[O-])cc2)c1C(F)(F)F
inhibition (LX-2; MTS; 50 µM; 72 h): 12.4%

O=C(NCc1cn(Cc2cccc(Cl)c2)nn1)Nc1ccc(Cl)cc1
viability (Huh-7; CCK-8; 50 µM; 48 h): 86.1%

COc1ccc(NC(=O)NCc2cn(Cc3ccc(Cl)cc3)nn2)cc1
IC50 (Huh-7; CCK-8; 72 h): > 50 µM

COc1cc(NC(=O)c2cnn(-c3ccc([N+](=O)[O-])cc3)c2C(F)(F)F)cc(OC)c1OC
inhibition (LX-2; MTS; 50 µM; 72 h): 11%

COc1ccc(NC(=O)Nc2ccc(-c3cn(Cc4ccc(C)cc4)nn3)cc2)cc1
viability (Huh-7; CCK-8; 50 µM; 72 h): 64.7%

O=[N+]([O-])c1cc(I)c(O)c(C=NNc2ccc(Br)cc2)c1
IC50 (HEK-293T; MTT; 24 h): 11.4 µM

O=C(Nc1ccc(Cl)cc1)Nc1cccc(-c2cn(Cc3ccc(Cl)cc3)nn2)c1
viability (Huh-7; CCK-8; 50 µM; 48 h): 84%

O=[N+]([O-])c1cc(I)c(O)c(C=NNc2ccc(C(F)(F)F)cc2)c1
IC50 (HEK-293T; MTT; 24 h): 8.11 µM

O=C(Nc1ccc(Cl)cc1)Nc1ccc(-c2cn(Cc3ccc(Br)cc3)nn2)cc1
viability (Huh-7; CCK-8; 50 µM; 72 h): 65%

COc1ccc(NC(=O)NCc2cn(Cc3ccccc3C)nn2)cc1
viability (Huh-7; CCK-8; 50 µM; 48 h): 84.2%

C=C(NC(=O)C(=C)NC(=O)c1csc(C2=N[C@@H]3c4csc(n4)[C@H]4NC(=O)c5csc(n5)[C@H]([C@](C)(O)[C@@H](C)O)NC(=O)[C@H]5CSC(=N5)/C(=C/C)NC(=O)[C@H]([C@@H](C)O)NC(=O)c5csc(n5)[C@]3(CC2)NC(=O)[C@H](C)NC(=O)C(=C)NC(=O)[C@H](C)NC(=O)[C@H]([C@@H](C)CC)N[C@@H]2C=Cc3c([C@H](C)O)cc(nc3[C@H]2O)C(=O)O[C@@H]4C)n1)C(N)=O
EC50 (NCI-H2009): 1.5 µM

O=C(Nc1ccc(Cl)cc1)Nc1ccc(-c2cn(Cc3cccc(Cl)c3)nn2)cc1
viability (Huh-7; CCK-8; 50 µM; 72 h): 70.4%
